Results published in ChEMBL document CHEMBL3860041, “Synthesis, biological evaluation and molecular modeling study of some new methoxylated 2-benzylthio-quinazoline-4(3H)-ones as nonclassical antifolates” (Bioorg Med Chem Lett, 2016).

What was measured:
Format in all cases: functional
[1] = Growth inhibition of human NCI-H522 cells at 10 uM after 48 hrs by SRB assay relative to control; settings: NCI-H522, 48 h, read-out: GI
Outline: (§1)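 NCI 60-cell-line panel, nine tumor subpanels; compounds tested at a single dose of 10 μM in the primary screen.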

Cancer cell lines [2] = assay: Potency index, ratio of 5-fluorouracil GI50 to compound GI50 for human renal cancer cells
Outline: (§2)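 GI50 for each cell line came from NCI panel testing over a 5-log dose range, with 5-fluorouracil tested alongside as the reference drug. The index relates the 5-fluorouracil GI50 to the compound GI50 within each tumour subpanel.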

[3] = Growth inhibition of human non-small cell lung cancer cells after 48 hrs by SRB assay; settings: Cancer cell lines
Outline: (§3)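 Follow-up NCI panel testing over a 5-log dose range for each cell line. GI50, TGI and LC50 were monitored, with 5-fluorouracil run as the positive control. Values are grouped by tumour subpanel.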

[4] = Growth inhibition of human SR cells at 10 uM after 48 hrs by SRB assay relative to control; settings: read-out: GI
Outline: (§4)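 Primary screen across the full NCI 60 human tumour cell line panel, which covers nine tumour subpanels. A single dose of 10 μM was applied to each line, and growth was recorded for each cell line.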

[5] = Growth inhibition of human HCT15 cells at 10 uM after 48 hrs by SRB assay relative to control; settings: HCT-15, 48 h, read-out: GI; outline: as §1
[6] = Growth inhibition of human melanoma cells after 48 hrs by SRB assay; settings: Melanoma cell; outline: as §3
[7] = Growth inhibition of human MDA-MB-231 cells at 10 uM after 48 hrs by SRB assay relative to control; settings: MDA-MB-231, 48 h, read-out: GI; outline: as §1
[8] = Growth inhibition of human MCF7 cells at 10 uM after 48 hrs by SRB assay relative to control; settings: MCF7, 48 h, read-out: GI; outline: as §1
[9] = Growth inhibition of human KM12 cells at 10 uM after 48 hrs by SRB assay relative to control; settings: KM12, 48 h, read-out: GI; outline: as §1
[10] = Growth inhibition of human M14 cells at 10 uM after 48 hrs by SRB assay relative to control; settings: M14, 48 h, read-out: GI; outline: as §1
[11] = Growth inhibition of human SF268 cells at 10 uM after 48 hrs by SRB assay relative to control; settings: SF-268, 48 h, read-out: GI; outline: as §1
[12] = Growth inhibition of human SK-MEL-5 cells at 10 uM after 48 hrs by SRB assay relative to control; settings: SK-MEL-5, 48 h, read-out: GI; outline: as §4
[13] = Growth inhibition of human OVCAR8 cells at 10 uM after 48 hrs by SRB assay relative to control; settings: OVCAR-8, 48 h, read-out: GI; outline: as §1
[14] = Growth inhibition of human MDA-MB-468 cells at 10 uM after 48 hrs by SRB assay relative to control; settings: MDA-MB-468, 48 h, read-out: GI; outline: as §1
[15] = Growth inhibition of human OVCAR5 cells at 10 uM after 48 hrs by SRB assay relative to control; settings: OVCAR-5, 48 h, read-out: GI; outline: as §1
Cancer cell lines [16] = assay: Potency index, ratio of 5-fluorouracil GI50 to compound GI50 for human ovarian cancer cells; outline: as §2
[17] = Growth inhibition of human RPMI8226 cells at 10 uM after 48 hrs by SRB assay relative to control; settings: RPMI-8226, 48 h, read-out: GI; outline: as §1
[18] = Growth inhibition of human renal cancer cells after 48 hrs by SRB assay; settings: Cancer cell lines; outline: as §3
[19] = Growth inhibition of human colon cancer cells after 48 hrs by SRB assay; settings: Cancer cell lines; outline: as §3
[20] = Growth inhibition of human IGROV1 cells at 10 uM after 48 hrs by SRB assay relative to control; settings: IGROV-1, 48 h, read-out: GI; outline: as §1
[21] = Growth inhibition of human 786-0 cells at 10 uM after 48 hrs by SRB assay relative to control; settings: 786-0, 48 h, read-out: GI; outline: as §1
[22] = Growth inhibition of human prostate cancer cells after 48 hrs by SRB assay; settings: Cancer cell lines; outline: as §3
[23] = Growth inhibition of human MOLT4 cells at 10 uM after 48 hrs by SRB assay relative to control; settings: MOLT-4, 48 h, read-out: GI; outline: as §1
[24] = Growth inhibition of human breast cancer cells after 48 hrs by SRB assay; settings: Cancer cell lines; outline: as §3
[25] = Growth inhibition of human A549 cells at 10 uM after 48 hrs by SRB assay relative to control; settings: A549, 48 h, read-out: GI; outline: as §1
[26] = Growth inhibition of human UO31 cells at 10 uM after 48 hrs by SRB assay relative to control; settings: UO-31, 48 h, read-out: GI; outline: as §4
[27] = Growth inhibition of human HOP92 cells at 10 uM after 48 hrs by SRB assay relative to control; settings: HOP-92, 48 h, read-out: GI; outline: as §1
[28] = Growth inhibition of human HOP62 cells at 10 uM after 48 hrs by SRB assay relative to control; settings: HOP-62, 48 h, read-out: GI; outline: as §1
[29] = Growth inhibition of human HT-29 cells at 10 uM after 48 hrs by SRB assay relative to control; settings: HT-29, 48 h, read-out: GI; outline: as §1
[30] = Growth inhibition of human OVCAR4 cells at 10 uM after 48 hrs by SRB assay relative to control; settings: OVCAR-4, 48 h, read-out: GI; outline: as §1
[31] = Growth inhibition of human COLO205 cells at 10 uM after 48 hrs by SRB assay relative to control; settings: COLO 205, 48 h, read-out: GI; outline: as §1
Cancer cell lines [32] = assay: Potency index, ratio of 5-fluorouracil GI50 to compound GI50 for human CNS cancer cells; outline: as §2
[33] = Growth inhibition of human SKOV3 cells at 10 uM after 48 hrs by SRB assay relative to control; settings: SK-OV-3, 48 h, read-out: GI; outline: as §4
[34] = Growth inhibition of human SF295 cells at 10 uM after 48 hrs by SRB assay relative to control; settings: SF-295, 48 h, read-out: GI; outline: as §1
[35] = Growth inhibition of human SNB75 cells at 10 uM after 48 hrs by SRB assay relative to control; settings: SNB-75, 48 h, read-out: GI; outline: as §4

Structure (SMILES): COc1ccccc1-n1c(SCc2cc(OC)c(OC)c(OC)c2)nc2ccc(Cl)cc2c1=O
- inhibition of growth at 10 µM [1]: < 10%
- RatioGI50 (Cancer cell lines [2]): 2 - 10
- GI50 [3]: 5.8 µM
- LC50 (concentration killing 50% of cells) [3]: > 100 µM
- TGI [3]: > 100 µM
- inhibition of growth at 10 µM [4]: 84%
- inhibition of growth at 10 µM [5]: 72.2%
- GI50 [6]: 4.2 µM
- LC50 [6]: > 100 µM
- TGI [6]: 91.7 µM
- inhibition of growth at 10 µM [7]: 44.3%
- inhibition of growth at 10 µM [8]: 84.4%
- inhibition of growth at 10 µM [9]: 83.6%
- inhibition of growth at 10 µM [10]: 84.1%
- inhibition of growth at 10 µM [11]: 58.4%
- inhibition of growth at 10 µM [12]: 72.3%
- inhibition of growth at 10 µM [13]: 44.7%
- inhibition of growth at 10 µM [14]: 84.4%
- inhibition of growth at 10 µM [15]: 46.7%
- RatioGI50 (Cancer cell lines [16]): 2 - 10
- inhibition of growth at 10 µM [17]: 82.6%
- GI50 [18]: 10.6 µM
- LC50 [18]: > 100 µM
- TGI [18]: 93.5 µM
- GI50 [19]: 3.1 µM
- LC50 [19]: > 100 µM
- TGI [19]: > 100 µM
- inhibition of growth at 10 µM [20]: 52.3%
- inhibition of growth at 10 µM [21]: 49%
- GI50 [22]: 5.9 µM
- LC50 (concentration killing 50% of cells) [22]: > 100 µM
- TGI [22]: > 100 µM
- inhibition of growth at 10 µM [23]: 84.7%
- GI50 [24]: 3.5 µM
- LC50 [24]: > 100 µM
- TGI [24]: 84.8 µM
- inhibition of growth at 10 µM [25]: 68.9%
- inhibition of growth at 10 µM [26]: 57.4%
- inhibition of growth at 10 µM [27]: 57.1%
- inhibition of growth at 10 µM [28]: 48.2%
- inhibition of growth at 10 µM [29]: 92.3%
- inhibition of growth at 10 µM [30]: 37%
- inhibition of growth at 10 µM [31]: 72%
- RatioGI50 (Cancer cell lines [32]): 2 - 10
- inhibition of growth at 10 µM [33]: 40.6%
- inhibition of growth at 10 µM [34]: 68.2%

Structure (SMILES): COc1ccc(-n2c(SCc3cc(OC)c(OC)c(OC)c3)nc3ccc(C)cc3c2=O)c(OC)c1
- inhibition of growth at 10 µM [1]: < 10%
- RatioGI50 (Cancer cell lines [2]): 2 - 10
- GI50 [3]: 17.7 µM
- LC50 (concentration killing 50% of cells) [3]: > 100 µM
- TGI [3]: 96.5 µM
- inhibition of growth at 10 µM [4]: 92.3%
- inhibition of growth at 10 µM [5]: 76.4%
- GI50 [6]: 4.2 µM
- LC50 [6]: 89.9 µM
- TGI [6]: 77.4 µM
- inhibition of growth at 10 µM [35]: 70.4%
- inhibition of growth at 10 µM [7]: 55.2%
- inhibition of growth at 10 µM [8]: 84.6%
- inhibition of growth at 10 µM [9]: 81.9%
- inhibition of growth at 10 µM [10]: 88.8%
- inhibition of growth at 10 µM [11]: 55.9%
- inhibition of growth at 10 µM [12]: 82.4%
- inhibition of growth at 10 µM [13]: 54.5%
- inhibition of growth at 10 µM [14]: 83%
- inhibition of growth at 10 µM [15]: 56.8%
- RatioGI50 (Cancer cell lines [16]): 2 - 10
- GI50 [18]: 15.4 µM
- LC50 [18]: > 100 µM
- TGI [18]: 92.5 µM
- GI50 [19]: 4.4 µM
- LC50 [19]: > 100 µM
- TGI [19]: 87.4 µM
- inhibition of growth at 10 µM [20]: 64.3%
- inhibition of growth at 10 µM [21]: 70.4%
- GI50 [22]: 3.7 µM
- LC50 (concentration killing 50% of cells) [22]: > 100 µM
- TGI [22]: > 100 µM
- inhibition of growth at 10 µM [23]: 88.7%
- GI50 [24]: 4.1 µM
- LC50 [24]: > 100 µM
- TGI [24]: 84.9 µM
- inhibition of growth at 10 µM [25]: 81.1%
- inhibition of growth at 10 µM [26]: 81.8%
- inhibition of growth at 10 µM [27]: 77.3%
- inhibition of growth at 10 µM [28]: 52.6%
- inhibition of growth at 10 µM [29]: 88.8%
- inhibition of growth at 10 µM [30]: 42.6%
- RatioGI50 (Cancer cell lines [32]): 2 - 10
- inhibition of growth at 10 µM [33]: 54.7%
- inhibition of growth at 10 µM [34]: 93.7%
